In ChEMBL document CHEMBL3244425 (J Med Chem, 1979) one finds fraction unbound, Ratio and Drug recovery data, which are given here for 20 compounds.

Series [1] can be described thus: Fraction unbound in 22% albino mouse serum at 10 uM by equilibrium dialysis method in presence of diisopropyl fluorophosphate. It is filed as ADME, cell-free. A general note: In equilibrium dialysis only unbound substance equilibrates across the membrane.
The target in series [2] is serum albumin (Homo sapiens, UniProt P02768). Put plainly: Binding affinity to human serum albumin at 10 uM after 12 to 20 hrs by scintillation spectrometry. The series is classed as ADME. Put shortly: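 HSA as supplied (lipid under 10 mg/g), 1% (10 mg/mL) in 0.05 M buffer. Equilibrium dialysis against buffer for 12-20 h at room temperature, with 10 μM radiolabeled substrate. Free percentage is taken from the ratio of radioactivities on the two sides, then corrected for partial hydrolysis using TLC of ether extracts.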

The nature of series [3]: Ratio of oxazepam level in brain to blood in albino mouse at 10 mg equivalent of oxazepam/kg after 30 mins. The series is classed as ADME, tissue-based. Particulars: 0.5 h.
Series [4] can be described thus: Ratio of oxazepam level in brain to blood in albino mouse at 10 mg equivalent of oxazepam/kg after 5 mins. It is filed as ADME, tissue-based.
Series [5] can be described thus: Ratio of oxazepam level in brain to blood in albino mouse at 10 mg equivalent of oxazepam/kg after 3 mins. It is filed as ADME, tissue-based. Conditions: 0.05 h.
Series [6] relates to Mus musculus. Put plainly: Drug excretion in albino mouse assessed as unexcreted drug at 10 mg equivalent of oxazepam/kg after 100 to 150 hrs. The series is classed as ADME, organism-based. Conditions: in vivo.
The nature of series [7]: Ratio of oxazepam level in brain to blood in albino mouse at 10 mg equivalent of oxazepam/kg after 10 mins. It is filed as ADME, tissue-based.
Series [8] can be described thus: Ratio of oxazepam level in brain to blood in albino mouse at 10 mg equivalent of oxazepam/kg after 1 min. It is filed as ADME, tissue-based.
Series [9] in a line: Ratio of oxazepam level in brain to blood in albino mouse at 10 mg equivalent of oxazepam/kg after 20 mins. It is filed as ADME, tissue-based.
Series [10] is described as follows: Ratio of oxazepam level in brain to blood in albino mouse at 10 mg equivalent of oxazepam/kg after 6 mins. The series is classed as ADME, tissue-based. Conditions: 0.1 h.
The nature of series [11]: Ratio of oxazepam level in brain to blood in albino mouse at 10 mg equivalent of oxazepam/kg after 12 mins. The series is classed as ADME, tissue-based. Conditions: 0.2 h.
Series [12] can be described thus: Ratio of oxazepam level in brain to blood in albino mouse at 10 mg equivalent of oxazepam/kg after 40 mins. It is filed as ADME, tissue-based.
Series [13] concerns Mus musculus. Kind of series: Drug excretion in albino mouse assessed as unexcreted drug at 10 mg equivalent of oxazepam/kg after 150 hrs. The series is classed as ADME, organism-based. Conditions: in vivo.
Series [14] can be described thus: Ratio of oxazepam level in brain to blood in albino mouse at 15 mg equivalent of oxazepam/kg after 3 mins. Particulars: 0.05 h. It is filed as ADME, tissue-based.
A short description of series [15]: Ratio of oxazepam level in brain to blood in albino mouse at 15 mg equivalent of oxazepam/kg after 20 mins. It is filed as ADME, tissue-based.
Series [16] is described as follows: Ratio of oxazepam level in brain to blood in albino mouse at 15 mg equivalent of oxazepam/kg after 12 mins. Conditions: 0.2 h. The series is classed as ADME, tissue-based.
A short description of series [17]: Ratio of oxazepam level in brain to blood in albino mouse at 15 mg equivalent of oxazepam/kg after 40 mins. It is filed as ADME, tissue-based.
A short description of series [18]: Ratio of oxazepam level in brain to blood in albino mouse at 15 mg equivalent of oxazepam/kg after 6 mins. The series is classed as ADME, tissue-based. Conditions: 0.1 h.
Series [19] can be described thus: Ratio of oxazepam level in brain to blood in albino mouse at 15 mg equivalent of oxazepam/kg after 1 min. It is filed as ADME, tissue-based.
Series [20] is described as follows: Ratio of oxazepam level in brain to blood in albino mouse at 10 mg equivalent of oxazepam/kg after 2 mins. It is filed as ADME, tissue-based.
The nature of series [21]: Ratio of oxazepam level in brain to blood in albino mouse at 5 mg equivalent of oxazepam/kg after 5 mins. The series is classed as ADME, tissue-based.
Series [22] is described as follows: Ratio of oxazepam level in brain to blood in albino mouse at 5 mg equivalent of oxazepam/kg after 20 mins. It is filed as ADME, tissue-based.
Series [23] can be described thus: Ratio of oxazepam level in brain to blood in albino mouse at 5 mg equivalent of oxazepam/kg after 40 mins. It is filed as ADME, tissue-based.
The nature of series [24]: Ratio of oxazepam level in brain to blood in albino mouse at 5 mg equivalent of oxazepam/kg after 10 mins. It is filed as ADME, tissue-based.
Series [25] in a line: Ratio of oxazepam level in brain to blood in albino mouse at 5 mg equivalent of oxazepam/kg after 2 mins. It is filed as ADME, tissue-based.
Series [26] relates to Mus musculus. Put plainly: Drug excretion in albino mouse assessed as unexcreted drug at 5 mg equivalent of oxazepam/kg after 150 hrs. Conditions: in vivo. The series is classed as ADME, organism-based.
Series [27] can be described thus: Ratio of oxazepam level in brain to blood in albino mouse at 5 mg equivalent of oxazepam/kg after 1 min. The series is classed as ADME, tissue-based.
The nature of series [28]: Ratio of oxazepam level in brain to blood in albino mouse at 5 mg equivalent of oxazepam/kg after 3 mins. The series is classed as ADME, tissue-based. Conditions: 0.05 h.
Series [29] concerns Mus musculus. Put plainly: Drug excretion in albino mouse assessed as unexcreted drug at 5 mg equivalent of oxazepam/kg after 96 hrs. It is filed as ADME, organism-based. Conditions: in vivo.
Series [30] concerns Mus musculus. Put plainly: Drug excretion in albino mouse assessed as unexcreted drug at 10 mg equivalent of oxazepam/kg after 96 hrs. The series is classed as ADME, organism-based. Conditions: in vivo.

SMILES strings stand for the structures.

Chain of serum albumin (P02768 whole entry): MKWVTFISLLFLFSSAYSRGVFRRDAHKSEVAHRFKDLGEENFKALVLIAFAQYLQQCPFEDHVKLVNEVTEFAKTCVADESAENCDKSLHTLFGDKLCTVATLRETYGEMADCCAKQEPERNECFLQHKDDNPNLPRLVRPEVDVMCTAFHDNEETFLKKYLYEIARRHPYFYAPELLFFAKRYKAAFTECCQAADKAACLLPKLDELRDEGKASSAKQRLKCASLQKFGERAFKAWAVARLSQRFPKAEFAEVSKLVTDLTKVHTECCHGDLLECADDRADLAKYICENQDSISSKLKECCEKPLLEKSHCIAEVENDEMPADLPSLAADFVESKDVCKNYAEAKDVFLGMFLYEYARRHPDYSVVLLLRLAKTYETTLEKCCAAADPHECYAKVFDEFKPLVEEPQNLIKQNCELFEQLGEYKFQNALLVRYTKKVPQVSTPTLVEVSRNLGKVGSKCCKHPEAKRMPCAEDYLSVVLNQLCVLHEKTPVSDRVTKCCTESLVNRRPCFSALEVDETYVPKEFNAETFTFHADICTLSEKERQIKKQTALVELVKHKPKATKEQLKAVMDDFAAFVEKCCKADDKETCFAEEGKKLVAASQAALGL

Take `CCC(CC)C(=O)OC1N=C(c2ccccc2)c2cc(Cl)ccc2NC1=O` (stereo not given): the fraction unbound – broadly, the share of the substance not bound to proteins or other matrix – at 10 µM is 0.038 in [1] and 0.06 in series [2].

Turning to `CC(=O)OC1N=C(c2ccccc2)c2cc(Cl)ccc2NC1=O` (stereo not given), the fraction unbound at 10 µM in [1] amounted to 0.285; in [2], 0.246.

In the case of `CCCC(=O)OC1N=C(c2ccccc2)c2cc(Cl)ccc2NC1=O` (stereo not given), the fraction unbound at 10 µM amounted to 0.149 in [1] and 0.089 in series [2].

For the compound `CC(C)C(=O)OC1N=C(c2ccccc2)c2cc(Cl)ccc2NC1=O` (stereo not given), the fraction unbound at 10 µM came to 0.147 in [1] and 0.078 in series [2].

For `COC(=O)CCC(=O)OC1N=C(c2ccccc2)c2cc(Cl)ccc2NC1=O` (stereo not given), the unbound share (fraction unbound) at 10 µM is 0.299 in series [1] and 0.172 in series [2].

Consider `O=C(CCCc1ccccc1)OC1N=C(c2ccccc2)c2cc(Cl)ccc2NC1=O` (stereo not given), for which the figures for the fraction unbound at 10 µM in series [1] and in series [2] were 0.102 and 0.034, respectively.

Consider `O=C(CCc1ccccc1)OC1N=C(c2ccccc2)c2cc(Cl)ccc2NC1=O` (stereo not given), for which the fraction unbound at 10 µM in series [2] is 0.052.

As to `CC(Cc1ccccc1)C(=O)OC1N=C(c2ccccc2)c2cc(Cl)ccc2NC1=O` (stereo not given), the values for the fraction unbound at 10 µM in series [1] and in series [2] were 0.111 and 0.051, respectively.

For the compound `CC(=O)OC1N=C(c2ccccc2)c2cc(Cl)ccc2N[14C]1=O` (stereo not given), the Ratio came out at 4 in series [3]; 2 in [4]; 3.4 in series [5]; 2.4 in [7]; 4 in [8]. Moreover, in [6], the Drug recovery amounted to 0%.

Take `CCC(=O)OC1N=C(c2ccccc2)c2cc(Cl)ccc2N[14C]1=O` (stereo not given): the Ratio in series [9] is reported as 2.8; in [10] it was 3; in [11], 2.4; in [12], 2.8; in [5], 2; in [8], 3.8. In addition, the Drug recovery in [13] is recorded as 19%.

`CCCC(=O)OC1N=C(c2ccccc2)c2cc(Cl)ccc2N[14C]1=O` (stereo not given): the Ratio in series [14] was determined as 0.3; in series [15], 1.4; in [16], 0.8; in series [17] it was 2; in series [18], 0.4; in series [19] it was 0.2.

Regarding `CCC(CC)C(=O)OC1N=C(c2ccccc2)c2cc(Cl)ccc2N[14C]1=O` (stereo not given), the Ratio in series [9] came out at 1.1; in [3], 1.4; in series [12], 1.7; in [4], 0.6; in series [20], 0.7; in [7] it was 1.

In the case of `CC(C)C(=O)OC1N=C(c2ccccc2)c2cc(Cl)ccc2N[14C]1=O` (stereo not given), the Ratio is 1.2 in series [21]; 1.9 in series [22]; 2.3 in series [23]; 1.8 in series [24]; 0.7 in [25].

For `O=C(CCCc1ccccc1)OC1N=C(c2ccccc2)c2cc(Cl)ccc2N[14C]1=O` (stereo not given), the Ratio in series [21] is recorded as 0.3; in [22], 1; in series [23], 0.9; in series [27], 0.5; in [28], 0.5; in [24], 0.4. Further, the Drug recovery in series [26] is 38%.

In the case of `O=C(CCc1ccccc1)OC1N=C(c2ccccc2)c2cc(Cl)ccc2N[14C]1=O` (stereo not given), the Ratio in series [21] is reported as 0.5; in [22], 1.4; in series [23], 2.2; in series [27], 0.6; in series [28], 0.4; in series [24], 0.5. Besides, the Drug recovery in series [29] stood at 26%.

As to `CC(C)CC(=O)OC1N=C(c2ccccc2)c2cc(Cl)ccc2NC1=O` (stereo not given), the figures for the fraction unbound at 10 µM in [1] and in series [2] were 0.067 and 0.093, respectively.

Turning to `CC(C)(C)C(=O)OC1N=C(c2ccccc2)c2cc(Cl)ccc2N[14C]1=O` (stereo not given), the Ratio was found to be 2 in series [9]; 2.5 in [3]; 2 in series [4]; 1.7 in [5]; 2.2 in [7]. In [30], the Drug recovery worked out at 7%.

For `CC(C)(Cc1ccccc1)C(=O)OC1N=C(c2ccccc2)c2cc(Cl)ccc2NC1=O` (stereo not given), the values for the fraction unbound at 10 µM in series [1] and in series [2] were 0.113 and 0.022, respectively.

In the case of `CC(Cc1ccccc1)C(=O)OC1N=C(c2ccccc2)c2cc(Cl)ccc2N[14C]1=O` (single isomer, unassigned; (+)), the Drug recovery in [26] is 34%.

Turning to `CC(Cc1ccccc1)C(=O)OC1N=C(c2ccccc2)c2cc(Cl)ccc2N[14C]1=O` (single isomer, unassigned; (-)), the Ratio in series [21] came out at 1.1; in series [22] it was 2; in series [23] it was 2.1; in series [28], 0.3; in series [24], 1.6.
